Results on eleven compounds are retold here after ChEMBL document CHEMBL1122320, “1H-2-benzopyran-1-one derivatives, microbial products with pharmacological activity. Relationship between structure and activity in 6-[[1(S)-(3(S),4- dihydro-8-hydroxy-1-oxo-1H-2-benzopyran-3-yl)-3-methylbutyl]-amino]-4(S), 5(S)-dihydroxy-6-oxo-3(S)-ammoniohexanoate” (J Med Chem, 1983).

In general, LD50 refers to the dose at which mortality reaches 50%.

The subject of data set [1] is Rattus norvegicus. As to the kind of experiment: Gastroprotective activity on stress-induced ulcers in male Wistar rats at 25 mg/kg upon intraperitoneal administration. Type of data set: functional. Summed up: (§1)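 Rats (160-180 g) fasted 24 h, given test compound ip in physiological saline; saline-only controls. After 1 h, restrained in net cage and immersed to xiphisternum in 21 °C water bath for 6 h, then killed and stomachs opened along greater curvature. Hemorrhagic ulceration scored 0-3; % protection = 100 − (treated total rating/saline rating)×100. Five rats per dose.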

Data set [2] deals with Rattus norvegicus. As to the kind of experiment: Gastroprotective activity on stress-induced ulcers in male Wistar rats at 50 mg/kg upon intraperitoneal administration. It counts as functional. Summed up:
as §1

Data set [3] relates to Rattus norvegicus. Kind of data set: Gastroprotective activity on stress-induced ulcers in male Wistar rats at 12.5 mg/kg upon intraperitoneal administration. Type of data set: functional. Summed up:
as §1

Data set [4] relates to Rattus norvegicus. As to the kind of experiment: Gastroprotective activity on stress-induced ulcers in male Wistar rats at 6.25 mg/kg upon intraperitoneal administration. It counts as functional. Summed up: as §1
Data set [5] can be described thus: Lethal dose in mice upon intraperitoneal administration;Value ranges from(131.6-243.4). Type of data set: toxicity, organism-based. To be noted: mouse, in vivo, ip.
Data set [6] deals with Rattus norvegicus. As to the kind of experiment: Gastroprotective activity on stress-induced ulcers in male Wistar rats at 6.25 mg/kg upon intraperitoneal administration;the minimum effective dose = 125 ug/kg (protection 66%). Type of data set: functional. Summed up: (§2)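 Male Wistar rats (160-180 g), food-deprived 24 h, given compound ip in physiological saline; saline-only controls. After 1 h, restrained in net cage and immersed to xiphisternum in 21 °C water for 6 h. Stomachs removed and opened along greater curvature, hemorrhagic ulceration scored 0-3. % protection = 100 − (treated total rating / saline rating)×100. Five rats per dose.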

Data set [7] has as its system Rattus norvegicus. As to the kind of experiment: Gastroprotective activity on stress-induced ulcers in male Wistar rats at the specified ip dose of 12.5 mg/kg. Type of data set: functional. To be noted: route intraperitoneal. Summed up: as §2
Data set [8] is described as follows: Lethal dose in mice upon intraperitoneal administration;Value ranges from(5-9.8). Type of data set: toxicity, organism-based. To be noted: mouse, in vivo, ip.

With `NC(CC(=O)O)C(O)C(O)C(=O)[O-].[Na+]` (centres undefined), the Protection with Rattus norvegicus [1] is given as 23%; with Rattus norvegicus [2], 43%; in the data set with Rattus norvegicus [3] it was 0%.

Consider `CC(C)CC(NC(=O)C(O)C1OC(=O)CC1N)C1Cc2cccc(O)c2C(=O)O1` (centres undefined), for which the Protection is 76% with Rattus norvegicus [1], 17% in the data set on Rattus norvegicus [4], 83% in the data set with Rattus norvegicus [2] and 76% with Rattus norvegicus [3].

Turning to `CC(C)CC(N)C1Cc2cccc(O)c2C(=O)O1.Cl` (centres undefined), the Protection is listed as 33% in the data set on Rattus norvegicus [1], 33% with Rattus norvegicus [2] and 16% in the data set with Rattus norvegicus [3].

Take `CC(=O)NC1CC(=O)OC1C(OC(C)=O)C(=O)NC(CC(C)C)C1Cc2cccc(OC(C)=O)c2C(=O)O1` (centres undefined): the Protection came out at 0% in the data set with Rattus norvegicus [1], 16% with Rattus norvegicus [2] and 0% with Rattus norvegicus [3].

Consider `CC(C)CC(NC(=O)C(O)C1C=CC(=O)O1)C1Cc2cccc(O)c2C(=O)O1` (centres undefined), for which the values for the Protection with Rattus norvegicus [1], with Rattus norvegicus [2] and in the data set on Rattus norvegicus [3] were 16%, 33% and 0%, respectively.

Regarding `CC(C)C[C@H](NC(=O)[C@@H](O)[C@@H](O)[C@@H](N)CC(=O)O)[C@@H]1Cc2cccc(O)c2C(=O)O1`, the Protection in the data set on Rattus norvegicus [1] is 100%; in the data set with Rattus norvegicus [4], 56%; in the data set with Rattus norvegicus [2] it was 100%; in the data set with Rattus norvegicus [3], 76%. Also, the median lethal dose (LD50) in data set [5] turned out to be 179 mg/kg.

With `CC(=O)NC1CC(=O)OC1C(O)C(=O)NC(CC(C)C)C1Cc2cccc(O)c2C(=O)O1` (centres undefined), the Protection in the data set on Rattus norvegicus [1] worked out at 33%; in the data set with Rattus norvegicus [2] it was 66%; in the data set on Rattus norvegicus [3], 16%.

Regarding `CC(C)CC(NC(=O)C(O)C(O)C(N)CC(N)=O)C1Cc2cccc(O)c2C(=O)O1.Cl` (centres undefined), the Protection in the data set on Rattus norvegicus [1], in the data set on Rattus norvegicus [6], in the data set on Rattus norvegicus [7] and in the data set with Rattus norvegicus [2] was 100% in each case. This compound displayed an LD50 in data set [8] of 7 mg/kg.

Take `CC(=O)NC1CC(=O)OC1C(OC(C)=O)C(=O)NC(CC(C)C)C1Cc2cccc(O)c2C(=O)O1` (centres undefined): the Protection is listed as 16% in the data set on Rattus norvegicus [1], 16% with Rattus norvegicus [2] and 0% in the data set on Rattus norvegicus [3].

For `CC(C)CC(NC(=O)C(O)C(O)C(N)CC(=O)O)C(O)Cc1cccc(O)c1C(=O)[O-].[Na+]` (centres undefined), the Protection amounted to 50% in the data set on Rattus norvegicus [1], 50% with Rattus norvegicus [2] and 16% with Rattus norvegicus [3].

With `COc1cccc2c1C(=O)OC(C(CC(C)C)NC(=O)C(O)C(O)C(N)CC(=O)O)C2` (centres undefined), the Protection in the data set on Rattus norvegicus [1] is listed as 83%; with Rattus norvegicus [4], 50%; in the data set on Rattus norvegicus [2] it was 83%; with Rattus norvegicus [3], 66%.
